The test system of one series is Liver microsome. Nature of the series: Drug metabolism in Sprague-Dawley rat liver microsomes assessed as formation of 3-(4-((6-methoxy-1-methyl-1H-benzo[d]imidazol-2-yl)methoxy)phenyl)-2-(methylthio)propanamide at 20 uM after 2 hrs by radio-HPLC/LC-MS/MS analysis in presence of NADPH-generating system/SAM. The class given is ADME.
Series [1] is described as follows: Drug metabolism in rat hepatocytes assessed as formation of 2-amino-3-((1-carboxy-2-(4-((6-methoxy-1-methyl-1H-benzo[d]imidazol-2-yl)methoxy)phenyl)ethyl)disulfanyl)propanoic acid at 30 uM after 3 hrs by radio-HPLC/LC-MS/MS analysis. It counts as ADME, cell-based, Hepatocyte.
The next series concerns the target Cytochrome P450 2D6 (Homo sapiens, UniProt P10635). Nature of the series: Activity of human CYP2D6 expressed in microsomes isolated from baculovirus infected insect cell assessed as enzyme-mediated 2-mercapto-3-(4-((6-methoxy-1-methyl-1H-benzo[d]imidazol-2-yl)methoxy)phenyl)propanoic acid formation at 20 uM after 2 hrs by radio-HPLC/LC-MS/MS analysis in presence of NADPH-generating system. It counts as ADME. An outline of the steps: (§1)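 Baculovirus-insect-cell microsomes expressing the human CYP (1 mg/ml protein) were incubated with [14C]rivoglitazone (20 μM) in 50 mM potassium phosphate (pH 7.4) or 100 mM Tris-HCl (pH 7.5) with an NADPH-generating system (2 mM NADP+, 20 mM glucose 6-phosphate, 2 units/ml G6PDH, 10 mM MgCl2) for 2 h at 37°C. Insect-cell control supersomes served as the control. Reactions were stopped with acetonitrile, and the concentrated supernatants were analysed by radio-HPLC, LC-MS and LC-MS/MS.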

Series [2] addresses T1, Cytochrome P450 3A5 (Homo sapiens, UniProt P20815). Nature of the series: Activity of human CYP3A5 expressed in microsomes isolated from baculovirus infected insect cell assessed as enzyme-mediated 2-mercapto-3-(4-((6-methoxy-1-methyl-1H-benzo[d]imidazol-2-yl)methoxy)phenyl)propanoic acid formation at 20 uM after 2 hrs by radio-HPLC/LC-MS/MS analysis in presence of NADPH-generating system. The class given is ADME. A digest of the protocol:
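cDNA-expressed human CYP3A5 in baculovirus-insect-cell microsomes (1 mg/ml protein) was incubated with [¹⁴C]rivoglitazone (20 μM) in 50 mM potassium phosphate (pH 7.4) or 100 mM Tris-HCl (pH 7.5). NADPH-generating system: 2 mM NADP⁺, 20 mM glucose 6-phosphate, 2 units/ml G6PDH, 10 mM MgCl₂. Incubation ran 2 h at 37°C with shaking; insect-cell control supersomes served as control. Acetonitrile stop, supernatant concentrated, then radio-HPLC, LC-MS and LC-MS/MS.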

In another series the target is Cytochrome P450 2C19 (Homo sapiens, UniProt P33261). Nature of the series: Activity of human CYP2C19 expressed in microsomes isolated from baculovirus infected insect cell assessed as enzyme-mediated (2S,3S,4S,5R,6R)-3,4,5-trihydroxy-6-(5-(4-((6-methoxy-1-methyl-1H-benzo[d]imidazol-2-yl)methoxy)benzyl)-2,4-dioxothiazolidin-3-yl)tetrahydro-2H-pyran-2-carboxylic acid formation at 20 uM after 2 hrs by radio-HPLC/LC-MS/MS analysis in presence of UDPGA and UDPGA/SAM. The class given is ADME.
Cytochrome P450 2C19, sequence (P33261 whole entry): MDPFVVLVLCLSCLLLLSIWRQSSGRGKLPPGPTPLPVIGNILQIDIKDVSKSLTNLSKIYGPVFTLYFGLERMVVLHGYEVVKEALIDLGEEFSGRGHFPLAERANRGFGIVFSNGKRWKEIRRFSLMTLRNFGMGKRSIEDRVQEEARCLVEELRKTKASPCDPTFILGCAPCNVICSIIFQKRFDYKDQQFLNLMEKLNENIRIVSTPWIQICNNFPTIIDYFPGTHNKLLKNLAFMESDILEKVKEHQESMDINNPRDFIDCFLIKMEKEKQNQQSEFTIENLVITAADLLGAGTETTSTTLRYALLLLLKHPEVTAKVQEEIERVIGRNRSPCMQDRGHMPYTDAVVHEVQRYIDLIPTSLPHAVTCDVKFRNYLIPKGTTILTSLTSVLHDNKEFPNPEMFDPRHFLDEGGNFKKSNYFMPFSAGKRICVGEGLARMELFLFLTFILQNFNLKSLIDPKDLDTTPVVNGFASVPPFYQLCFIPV

In series [3] the target is T2, UDP-glucuronosyltransferase 1A6 (Homo sapiens, UniProt P19224).
T2 sequence (P19224 whole entry): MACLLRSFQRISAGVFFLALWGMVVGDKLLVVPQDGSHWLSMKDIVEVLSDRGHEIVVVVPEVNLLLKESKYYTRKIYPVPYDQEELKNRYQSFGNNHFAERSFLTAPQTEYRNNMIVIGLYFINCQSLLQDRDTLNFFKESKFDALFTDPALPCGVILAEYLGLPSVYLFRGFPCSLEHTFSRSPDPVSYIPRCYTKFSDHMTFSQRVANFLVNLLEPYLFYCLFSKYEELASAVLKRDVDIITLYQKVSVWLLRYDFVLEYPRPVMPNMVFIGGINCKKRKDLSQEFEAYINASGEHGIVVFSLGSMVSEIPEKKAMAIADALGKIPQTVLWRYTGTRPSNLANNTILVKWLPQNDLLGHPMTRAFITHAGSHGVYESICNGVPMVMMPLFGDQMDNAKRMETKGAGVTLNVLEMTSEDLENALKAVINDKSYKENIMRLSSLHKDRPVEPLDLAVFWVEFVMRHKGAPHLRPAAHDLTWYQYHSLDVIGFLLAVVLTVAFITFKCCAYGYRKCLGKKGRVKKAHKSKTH
Nature of the series: Activity of human UGT1A6 expressed in microsomes isolated from baculovirus infected insect cell assessed as enzyme-mediated (2S,3S,4S,5R,6R)-3,4,5-trihydroxy-6-(5-(4-((6-methoxy-1-methyl-1H-benzo[d]imidazol-2-yl)methoxy)benzyl)-2,4-dioxothiazolidin-3-yl)tetrahydro-2H-pyran-2-carboxylic acid formation at 20 uM after 4 hrs by radio-HPLC/LC-MS/MS analysis in presence of UDPGA. The class given is ADME.

In series [4] the target is T3, UDP-glucuronosyltransferase 1A3 (Homo sapiens, UniProt P35503).
T3 sequence (P35503 whole entry): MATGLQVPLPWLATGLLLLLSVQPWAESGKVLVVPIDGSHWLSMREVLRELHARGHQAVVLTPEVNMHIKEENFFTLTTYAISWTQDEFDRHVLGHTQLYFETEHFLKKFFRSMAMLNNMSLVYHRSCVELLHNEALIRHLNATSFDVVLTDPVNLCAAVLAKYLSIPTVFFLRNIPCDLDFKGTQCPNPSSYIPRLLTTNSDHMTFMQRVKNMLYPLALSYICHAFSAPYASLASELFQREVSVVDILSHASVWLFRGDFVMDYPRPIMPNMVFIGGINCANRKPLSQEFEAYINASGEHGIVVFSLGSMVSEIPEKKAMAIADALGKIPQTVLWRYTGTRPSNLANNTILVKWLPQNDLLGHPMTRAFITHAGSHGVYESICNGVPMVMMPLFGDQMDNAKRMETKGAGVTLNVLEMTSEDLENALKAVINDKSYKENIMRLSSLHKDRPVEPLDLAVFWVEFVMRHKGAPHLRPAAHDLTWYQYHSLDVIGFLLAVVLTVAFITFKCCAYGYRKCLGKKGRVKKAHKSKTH
Nature of the series: Activity of human UGT1A3 expressed in microsomes isolated from baculovirus infected insect cell assessed as enzyme-mediated (2S,3S,4S,5R,6R)-6-((1-carboxy-2-(4-((6-methoxy-1-methyl-1H-benzo[d]imidazol-2-yl)methoxy)phenyl)ethylthio)carbonylamino)-3,4,5-trihydroxytetrahydro-2H-pyran-2-carboxylic acid formation at 20 uM after 4 hrs by radio-HPLC/LC-MS/MS analysis in presence of NADPH-generating system/SAM. The class given is ADME.

In series [5] the target is T1, Cytochrome P450 3A5. The experiment in a line: Activity of human CYP3A5 expressed in microsomes isolated from baculovirus infected insect cell assessed as enzyme-mediated 2-amino-3-((1-carboxy-2-(4-((6-methoxy-1-methyl-1H-benzo[d]imidazol-2-yl)methoxy)phenyl)ethyl)disulfanyl)propanoic acid formation at 20 uM after 2 hrs by radio-HPLC/LC-MS/MS analysis. The class given is ADME. A digest of the protocol:
as §1

The text below walks through data of ChEMBL document CHEMBL3526048, “In vitro metabolism of rivoglitazone, a novel peroxisome proliferator-activated receptor γ agonist, in rat, monkey, and human liver microsomes and freshly isolated hepatocytes” (Drug Metab Dispos, 2011).

T1 sequence (P20815 whole entry): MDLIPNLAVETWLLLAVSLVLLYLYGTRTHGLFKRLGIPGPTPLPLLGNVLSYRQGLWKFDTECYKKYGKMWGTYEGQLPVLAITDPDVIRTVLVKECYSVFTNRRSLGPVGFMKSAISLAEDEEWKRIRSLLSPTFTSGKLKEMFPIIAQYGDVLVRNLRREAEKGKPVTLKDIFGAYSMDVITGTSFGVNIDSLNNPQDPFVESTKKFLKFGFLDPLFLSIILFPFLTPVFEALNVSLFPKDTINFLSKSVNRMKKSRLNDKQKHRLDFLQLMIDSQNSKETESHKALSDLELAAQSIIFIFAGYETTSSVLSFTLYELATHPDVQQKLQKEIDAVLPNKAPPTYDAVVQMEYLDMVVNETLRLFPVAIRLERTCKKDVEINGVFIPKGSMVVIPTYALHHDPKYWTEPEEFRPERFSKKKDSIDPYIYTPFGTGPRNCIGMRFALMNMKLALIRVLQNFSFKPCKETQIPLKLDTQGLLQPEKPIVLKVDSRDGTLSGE
Cytochrome P450 2D6, sequence (P10635 whole entry): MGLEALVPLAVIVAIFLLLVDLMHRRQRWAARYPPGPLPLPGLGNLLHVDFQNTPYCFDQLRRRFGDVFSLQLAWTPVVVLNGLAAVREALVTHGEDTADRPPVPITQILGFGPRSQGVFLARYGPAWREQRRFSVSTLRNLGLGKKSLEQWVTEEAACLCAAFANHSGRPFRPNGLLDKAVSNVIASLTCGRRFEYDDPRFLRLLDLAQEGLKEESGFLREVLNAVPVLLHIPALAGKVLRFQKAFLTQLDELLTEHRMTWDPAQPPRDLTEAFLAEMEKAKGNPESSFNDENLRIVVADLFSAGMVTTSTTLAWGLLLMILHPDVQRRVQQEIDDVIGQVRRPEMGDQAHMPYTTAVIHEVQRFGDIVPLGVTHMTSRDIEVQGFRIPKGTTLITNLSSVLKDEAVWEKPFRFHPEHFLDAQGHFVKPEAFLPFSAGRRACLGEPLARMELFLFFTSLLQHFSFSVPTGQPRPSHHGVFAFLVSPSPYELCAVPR

For the compound `COc1ccc2nc(COc3ccc(C[14CH]4SC(=O)NC4=O)cc3)n(C)c2c1.Cl` (racemic), the Drug metabolism entry in the series with Liver microsome is listed as “metabolite_detected”; in series [1], “metabolite_not_detected”; at Cytochrome P450 2D6, “metabolite_detected”; at Cytochrome P450 3A5 [2], “metabolite_detected”; on Cytochrome P450 2C19, “metabolite_not_detected”; in series [3], “metabolite_not_detected”. The Drug metabolism result in series [4] is listed as “metabolite_detected”; at Cytochrome P450 3A5 [5], “metabolite_not_detected”.
